Measured values reported in ChEMBL document CHEMBL5096187, “Efficient Synthesis and Bioevaluation of Novel Dual Tubulin/Histone Deacetylase 3 Inhibitors as Potential Anticancer Agents” (J Med Chem, 2021).
pIC50: −log10 of the molar value.

Key:
Histone deacetylase 1 = Histone deacetylase 1 (Homo sapiens, UniProt Q13547); experiment: Inhibition of full length recombinant human HDAC1 (1 to 482 residues) expressed in Baculovirus system using Ac-Leu-Gly-Lys (Ac)-AMC as substrate pretreated for 5 mins followed by substrate addition and measured after 30 mins
Histone deacetylase 1, sequence (Q13547 whole entry, the tested form may be a part): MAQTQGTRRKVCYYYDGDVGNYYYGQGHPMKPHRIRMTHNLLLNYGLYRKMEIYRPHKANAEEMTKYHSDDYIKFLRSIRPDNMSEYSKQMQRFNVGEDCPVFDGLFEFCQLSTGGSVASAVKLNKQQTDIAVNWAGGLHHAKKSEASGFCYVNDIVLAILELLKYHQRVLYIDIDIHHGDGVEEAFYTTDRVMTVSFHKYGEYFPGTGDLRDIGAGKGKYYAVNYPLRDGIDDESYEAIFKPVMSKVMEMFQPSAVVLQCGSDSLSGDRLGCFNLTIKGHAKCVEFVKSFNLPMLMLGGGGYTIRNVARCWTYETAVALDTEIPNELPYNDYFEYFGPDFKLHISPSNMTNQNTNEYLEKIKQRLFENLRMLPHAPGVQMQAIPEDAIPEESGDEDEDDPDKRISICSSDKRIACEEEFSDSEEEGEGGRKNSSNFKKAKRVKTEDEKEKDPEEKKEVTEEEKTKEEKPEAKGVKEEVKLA

B16-F10 [1] = experiment: Inhibition of cell migration in mouse B16-F10 cells assessed as reduction in wound area ratio measured at 100 nM incubated for 24 hrs by wound healing assay; format: functional; design: scale not given: the % may be the effect or the level left
Summary of the method: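 Confluent B16-F10 monolayers, seeded overnight, were scratched with a pipette tip and washed to remove debris. Cells were then treated, and phase-contrast images were taken at 0 and 24 h. Migration distance or wound area measured manually against DMSO control; n = 3.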

B16-F10 [2] = experiment: Induction of cell cycle arrest in mouse B16-F10 cells assessed as accumulation of cells in G2/M phase at 100 nM measured after 48 hrs by PI/RNaseA staining based flow cytometry analysis (Rvb= 5.76%); format: functional
B16-F10 [3] = experiment: Induction of cell cycle arrest in mouse B16-F10 cells assessed as accumulation of cells in G2/M phase at 25 nM measured after 48 hrs by PI/RNaseA staining based flow cytometry analysis (Rvb= 5.76%); format: functional
B16-F10 [4] = experiment: Induction of apoptosis in mouse B16-F10 cells assessed as early apoptotic cells at 25 nM incubated for 48 hrs by Annexin V-FITC/PI analysis (reference value: 1.68 %); format: functional
B16-F10 [5] = experiment: Upregulation of AC-H3 in mouse B16-F10 cells incubated for 12 hrs by Western blot analysis; format: functional, cell-based; settings: dose 20-200 nM, DDE = dose-dependent effect
Summary of the method: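 B16-F10 cells (5 × 10⁵/well) treated 12 h with DMSO or compound, lysed in RIPA buffer. 30 μg protein separated by SDS-PAGE and blotted onto PVDF. Blocked 5% BSA 2 h, primary antibody overnight at 4 °C, secondary 1.5 h. Ac-H3 probed, with histone H3 and GAPDH as loading controls; band density quantified; three independent experiments.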

B16-F10 [6] = experiment: Antitumor activity against mouse B16-F10 cells allografted in C57BL/6 mouse assessed as tumor growth inhibition at 10 mg/kg, ip administered for 14 days; format: functional; settings: B16-F10, 336 h, time 14 day, read-out: TGI
Summary of the method: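 C57BL/6 mice were inoculated subcutaneously with 3×10⁵ B16-F10 cells in PBS and randomized (n = 8). Drugs in ethanol/polyoxyethylene castor oil/saline (1.25:1.25:7.5) or vehicle alone were given i.p. once daily for 14 days. Mice were sacrificed at day 14 and tumors weighed; TGI(%) = [1 − Wt/Wv] × 100 using mean tumor weights.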

[7] = Nephrotoxicity in C57BL/6 mouse assessed as effect on urea level in serum; format: toxicity; settings: in vivo

## COc1cc(C(=O)c2csc(-c3ccc(NC(=O)CCCC(=O)Nc4ccccc4N)cc3)n2)cc(OC)c1OC
Histone deacetylase 1
  pIC50: 5.04
B16-F10 [1]
  Activity: 7.18%
B16-F10 [2]
  Activity: 83.26%
B16-F10 [3]
  Activity: 15.98%
B16-F10 [4]
  Activity: 10.9%
B16-F10 [5]
  Activity: Dde
B16-F10 [6]
  inhibition in vivo at 10 mg/kg: 70%
[7]
  Activity: Non-Toxic
